TAG inh: inhibitors of triacylglycerol accumulation | H9c2 cells, Nile Red lipid (TAG) fluorescence; cells loaded with 200 µM oleic acid | inhibition, % at 12.5 µM | hit rate 0.66% among 230,000;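 active = pattern-corrected inhibition of lipid staining of at least 50% with the nuclear-stain viability signal not falling by more than 50%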;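 note: 0% = DMSO wells and 100% = triacsin C control wells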
EBI2 block: EBI2 (human) antagonism | P32249 | EBI2 beta-arrestin recruitment, luminescence, 7a,25-OHC stimulated | inhibition, % at 5 µM | hit rate 0.81% among 360,000; in the data active = inhibition above about 38%;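 note: enzyme fragment complementation signal reports receptor beta-arrestin coupling in cells; 0% = agonist plus DMSO wells and 100% = wells without agonist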
CCR6 antag: antagonists of human CCR6 receptor | P51684 | CHO-K1 CCR6 PathHunter beta-arrestin, luminescence, CCL20-stimulated | inhibition, % at 20 µM | hit rate 0.49% among 340,000 | AID 493098;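 active = compounds whose inhibition of the agonist-driven luminescence signal at 20 µM reaches about 50%, limit read from the data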;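 note: cells stimulated with CCL20 at 14 nM final; plate controls were DMSO with CCL20 for no effect and DMSO without agonist for full effect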
Target sequence (P51684 whole entry, looked up): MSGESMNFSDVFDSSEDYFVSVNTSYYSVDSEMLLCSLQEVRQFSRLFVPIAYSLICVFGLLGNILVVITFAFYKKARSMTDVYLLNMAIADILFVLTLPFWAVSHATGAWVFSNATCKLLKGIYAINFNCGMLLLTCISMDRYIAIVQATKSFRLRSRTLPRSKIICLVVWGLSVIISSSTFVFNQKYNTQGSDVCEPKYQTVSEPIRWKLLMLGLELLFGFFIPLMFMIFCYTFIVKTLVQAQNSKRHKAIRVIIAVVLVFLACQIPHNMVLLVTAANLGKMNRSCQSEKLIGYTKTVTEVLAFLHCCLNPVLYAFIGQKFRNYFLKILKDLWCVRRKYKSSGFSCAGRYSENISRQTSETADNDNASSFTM
APJ agonist: activates the human apelin receptor APJ | P35414 | CHO-K1 APJ PathHunter beta-arrestin, luminescence; 0% DMSO wells, 100% apelin | activation, % at 20 µM | hit rate 0.11% among 330,000 | AID 2520;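 active = activation more than six SD over the plate average, tested at 20 µM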;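 note: 0% = DMSO alone and 100% = apelin-13 at 10 nM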
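Test system: CHO-K1 APJ beta-arrestin complementation cell line | Compound: Single test compound dose, 20 µM final, 1% DMSO | Incubation: Compound 90 min 25 °C, reagent 1 h | Measured by: beta-gal luminescence | Read-out basis: APJ–arrestin association signal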
APJ antagonist: blocks the human apelin receptor APJ; P35414; hit rate 0.32% among 330,000; inhibition, % at 20 µM; AID 2521; CHO-K1 APJ beta-arrestin complementation, luminescence;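 active = inhibition above about 40% at 20 µM, limit read from the data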;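 note: cells challenged with 10 nM apelin-13 agonist together with compound; plate controls were apelin-13 plus DMSO wells for no effect and DMSO wells lacking apelin-13 for full effect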
CXCR6 inh: inhibitors of human CXCR6 receptor; CHO-K1 PathHunter CXCR6 beta-arrestin, luminescence; hit rate 0.36% among 360,000; inhibition, % at 20 µM; O00574; in the data active = inhibition above about 34%, passing the limit was not always enough;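 note: antagonist mode with CXCL16 agonist at 10 nM final; 0% = 10 nM CXCL16 with DMSO and 100% = unstimulated wells without agonist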
Target sequence (O00574 whole entry, looked up): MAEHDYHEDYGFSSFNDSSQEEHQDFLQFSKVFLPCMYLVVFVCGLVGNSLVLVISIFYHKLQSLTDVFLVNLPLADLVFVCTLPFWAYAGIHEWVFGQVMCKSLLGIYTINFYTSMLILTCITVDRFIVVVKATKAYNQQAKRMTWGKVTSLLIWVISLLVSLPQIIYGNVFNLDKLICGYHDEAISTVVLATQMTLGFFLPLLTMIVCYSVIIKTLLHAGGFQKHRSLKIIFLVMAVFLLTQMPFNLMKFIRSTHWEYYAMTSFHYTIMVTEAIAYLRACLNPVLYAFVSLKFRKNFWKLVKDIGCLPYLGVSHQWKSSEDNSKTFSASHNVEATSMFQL
EBI2 conf: confirmation of human EBI2 receptor antagonists; shares compounds with EBI2 block; EBI2 beta-arrestin luminescence, 7a,25-OHC antagonism; inhibition, % at 5 µM; hit rate 29% among 2,400; AID 651997;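 active = inhibition of at least 50%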
EBI2 agonist: EBI2 agonism counter-screen; activation, % at 5 µM; shares compounds with EBI2 block; AID 652000; 2,400 tested, under 10 active; EBI2-expressing cells, agonist mode, luminescence, 60 min; 0% vehicle, 100% 7α,25-dihydroxycholesterol control;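 active = activation of at least 50%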
bGal counter: counter-screen for EBI2 antagonists: E. coli beta-galactosidase inhibition | shares compounds with EBI2 block | purified beta-galactosidase, luminescent Galacton Star, 15 min | inhibition, % at 5 µM | hit rate 1% among 2,400 | AID 652176;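 active = replicate-average signal at least 3 plate SD below neutral wells, shown as high inhibition, flagging enzyme-inhibiting false positives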;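 note: 0% = DMSO wells with enzyme and 100% = wells lacking enzyme; higher means stronger loss of beta-gal luminescence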
* marks the source's active call; other numbers are inactive results; / = not tested or not shown. An excerpt weighted towards active compounds, which were near 1.9% of everything screened.

SMILES	TAG inh	EBI2 block	CCR6 antag	APJ agonist	APJ antagonist	CXCR6 inh	EBI2 conf	EBI2 agonist	bGal counter
Cn1cc(-c2csc(C(O)c3ccc(F)c(F)c3)n2)cn1 (centres undefined)	-15.7	2.4	/	/	/	-3.3	/	/	/
O=C(CCCOc1ccccc1)N1CCN(S(=O)(=O)c2ccccc2)CC1	9.9	46.0*	-2.3	-4.8	-2.4	1.8	40.0	0.9	1.1
CCC(C)c1ccc(N(C(=O)c2ccco2)C(C(=O)NC2CCCC2)c2cccnc2)cc1 (centres undefined)	/	3.7	13.2	-3.1	-8.1	1.7	/	/	/
NC(=O)c1cccc(-c2cnc3c(Nc4cccc(OC(F)(F)C(F)F)c4)nccn23)c1	12.5	44.6*	/	/	/	-6.8	41.8	-1.9	-9.0
COc1ccccc1N1CCN(C(=S)NC(=O)/C=C/c2ccc(F)cc2)CC1	10.8	53.7*	14.2	-4.7	4.4	5.3	35.2	-0.5	8.7
Cc1cccc(OCC(=O)N2CCN(C(=O)COc3ccc(Cl)cc3)CC2)c1	/	84.4*	3.3	-3.1	-0.1	-7.2	50.3*	-1.4	-14.9
Cc1cc(C)c(NC(N)=S)c(C)c1	-2.4	-6.3	16.2	-0.2	0.3	1.3	/	/	/
O=C(CCc1ccccc1)Nc1ccc2ccccc2n1	/	72.4*	3.9	-3.7	5.8	1.4	49.7	-0.8	-9.4
Cc1c(Cl)cccc1NC(=S)NCc1ccc(F)cc1	-6.0	-4.8	3.9	2.0	-2.5	-9.3	/	/	/
COc1ccc(NC(=O)/C(C#N)=C/c2c(C)nn(-c3ccc(F)cc3)c2Cl)cc1Cl	/	59.9*	18.7	2.9	-17.7	6.1	43.2	0.7	5.5
CNC(=S)N1N=C(c2ccc(C)cc2)CC1c1ccc(Br)cc1 (centres undefined)	/	81.5*	5.8	-1.5	-3.2	6.7	64.8*	-1.2	-8.9
COc1ccccc1N1CCN(C(=O)c2cc3cc(C)ccc3[nH]2)CC1	/	93.5*	6.1	-3.6	13.3	-5.9	80.1*	1.0	2.6
CC(C)COC(=O)C(C#N)c1nc2ccccc2nc1N1CCN(Cc2ccccc2)CC1 (centres undefined)	22.3	46.0*	24.6	4.5	3.6	15.6	33.5	-0.5	7.0
N#Cc1ccc(C(=O)N2CCN(S(=O)(=O)c3ccc(Br)s3)CC2)cc1	8.1	66.3*	1.0	-3.1	-5.3	-11.5	31.9	0.9	8.4
CCCCN(Cc1ccco1)C(=O)Cn1ncc2c(=O)oc3ccc(C)cc3c21	-2.7	86.1*	12.0	-0.2	-12.6	-5.4	49.0	1.5	2.7
CC1(c2cccs2)CC(c2cccs2)=C(C#N)C(=O)N1 (centres undefined)	/	84.8*	0.1	3.5	-5.9	0.5	64.2*	1.7	6.2
CCOC(=O)c1c(C)oc2c1c(C=NCC1CCCO1)c(O)c1ccccc12 (centres undefined)	-9.6	7.7	9.4	/	/	4.9	/	/	/
Clc1ccc(Nc2ccc(NCc3ccccc3)nn2)cc1	/	63.1*	-0.1	-0.7	-1.9	-4.3	45.1	-0.8	-8.5
Clc1ccc2nc(COc3ccccc3)[nH]c2c1	/	19.3	9.9	-1.1	-15.0	-12.3	/	/	/
O=C(CCc1nc2ccccc2c(=O)[nH]1)NNC(=O)COc1ccc(Br)cc1	1.4	59.2*	16.1	-2.8	13.7	0.6	39.1	0.3	-7.3
CC(C)CC1NC(=O)c2cc(Cl)ccc2-n2c1nc1ccc(F)cc1c2=O (centres undefined)	/	/	/	-4.6	4.1	/	/	/	/
CCCCn1nnnc1C(c1ccccc1)N1CCN(C/C=C/c2ccccc2)CC1 (centres undefined)	/	46.2*	/	/	/	-3.2	22.3	-0.5	-10.7
COc1ccc(/C=C/CN2CCC(C(=O)NC(c3ccc(F)cc3)c3ccc4ccccc4n3)CC2)cc1 (centres undefined)	21.3	59.9*	/	/	/	9.5	25.8	-1.0	-6.4
O=C1NCCN1c1ncc([N+](=O)[O-])s1	9.5	-6.2	-4.2	3.9	-11.9	-3.0	/	/	/
Cc1ccc(C2CC(=O)C=C(Nc3ccc(Cl)cc3)C2)cc1 (centres undefined)	/	74.6*	-3.3	-2.3	-0.3	-5.0	64.4*	2.7	5.9
SMILES	TAG inh	EBI2 block	CCR6 antag	APJ agonist	APJ antagonist	CXCR6 inh	EBI2 conf	EBI2 agonist	bGal counter
Cc1cc2nc(-c3ccc(SCc4ccccc4C#N)nc3)[nH]c2cc1C	/	50.0*	7.7	3.9	-17.8	6.2	36.9	-0.8	8.6
CCOC(=O)N1CCN(C(=O)COc2cc(C)c(Cl)c(C)c2)CC1	-8.1	82.7*	8.5	-4.0	7.6	0.3	62.9*	1.1	-2.1
COc1ccccc1N1CCN(C(=O)c2cc3ccccc3[nH]2)CC1	10.6	73.2*	5.0	3.0	4.9	-11.1	55.5*	1.8	4.5
COc1ccccc1NC(=O)N(C)C[C@@H]1OCc2cnnn2CCCC(=O)N([C@@H](C)CO)C[C@H]1C	-13.5	-6.4	/	/	/	-1.6	/	/	/
CCC(=O)c1ccc(N2CCN(C(=O)c3ccc(F)cc3)CC2)c(F)c1	-12.5	11.9	2.8	-0.9	25.1	0.5	/	/	/
COc1ccccc1N1CCN(C(=O)c2cccc(C(=O)N3CCN(c4ccccc4OC)CC3)c2)CC1	3.1	-0.2	-2.5	5.0	-22.3	13.2	/	/	/
COC(=O)[C@@]1(Cc2ccc(OC)cc2)[C@H]2c3cc(C(=O)N4CCCC4)n(CCc4ccc(OC)c(Br)c4)c3C[C@H]2CN1C(=O)c1ccccc1	/	44.2*	/	/	/	14.9	4.7	-0.8	-13.2
CCC(C)(C)c1ccc(Oc2cccc(C(=O)O)c2)cc1	/	17.2	5.3	-1.6	11.5	-3.6	/	/	/
COc1cccc(CNC(=O)COC(=O)c2nc(Cl)c(Cl)c(Cl)c2Cl)c1	3.4	-8.8	-19.7	-4.3	21.3	-6.2	/	/	/
O=C(Cn1ncc(Cl)c(Cl)c1=O)c1ccc2c(c1)OCCO2	4.1	6.5	18.1	-1.1	0.1	29.4	/	/	/
O=C(COc1ccc(F)cc1)c1ccc2c(c1)CCCC2	-8.3	47.1*	26.9	-0.7	4.3	-8.4	25.0	-1.6	-14.9
O=[N+]([O-])c1ccc(N2CCCCC2)cc1NCCOc1ccccc1	3.1	44.5*	19.9	-1.8	27.5	8.6	34.8	-1.2	-9.7
